# From ChEMBL document CHEMBL3611968, “Reengineered tricyclic anti-cancer agents” (Bioorg Med Chem, 2015)
# Activity calls are given as the source filed them. The rule behind the calls is not given here.
# System: NCI-H1650
# Experiment: Cytotoxicity against human NCI-H1650 cells assessed as growth inhibition after 48 hrs by MTT assay
# Format: functional
# Settings: not given
# In short: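 H1650 cells were exposed to drug for 48 h at five concentrations bracketing 1–40 μM in 10 μM steps, with MTT read-out. GI50 is given only where the data form a sigmoidal dose response.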
row,Compound,GI50
1,O=S(=O)(NCCCN1c2ccccc2CCc2ccccc21)c1ccc2c(c1)OCO2,inactive
2,CC(C)S(=O)(=O)NCCCN1c2ccccc2CCc2ccc(Cl)cc21,inactive
3,O=S(=O)(NCCCN1c2ccccc2CCc2cncnc21)c1ccc(Cl)cc1,inactive
4,CCCN1c2ccccc2Sc2ccc(Cl)cc21,inactive
5,O=S(=O)(c1ccc(OC(F)(F)F)cc1)N1CCCCC1CCN1c2ccccc2CCc2ccccc21 (configuration not stated),inactive
6,CN(C)S(=O)(=O)NCCCN1c2ccccc2CCc2ccccc21,inactive
7,O=C(NCCCN1c2ccccc2CCc2ccc(Cl)cc21)NS(=O)(=O)c1ccc(OC(F)(F)F)cc1,inactive
8,CC(=O)NCCCN1c2ccccc2CCc2ccc(Cl)cc21,inactive
9,O=S(=O)(CCCN1c2ccccc2CCc2ccc(Cl)cc21)c1ccc(OC(F)(F)F)cc1,inactive
10,CN(CCN1c2ccccc2CCc2ccc(Cl)cc21)S(=O)(=O)c1ccc(C(F)(F)F)cc1,inactive
11,O=S(=O)(c1ccc(OC(F)(F)F)cc1)N1CCC(=C2c3ccccc3CCc3ccccc32)CC1,inactive
12,O=S(=O)(c1ccc(OC(F)(F)F)cc1)N1CCCCC1CCN1c2ccccc2Sc2ccc(Cl)cc21 (configuration not stated),inactive
13,O=S(=O)(c1ccc(Cl)cc1)N1CCCCC1CCN1c2ccccc2Sc2ccc(Cl)cc21 (configuration not stated),inactive
14,O=C(NCCCN1c2ccccc2CCc2ccc(Cl)cc21)c1ccccc1,inactive
15,O=S(=O)(NCCCCN1c2ccccc2CCc2ccc(Cl)cc21)c1ccc(OC(F)(F)F)cc1,inactive

# Same assay, conditions: NCI-H1650, 48 h
row,Compound,GI50 [µM]
1,O=S(=O)(NCCCN1c2ccccc2CCc2ccc(Cl)cc21)c1cccc(OC(F)(F)F)c1,20
2,Cn1c(=O)oc2cc(S(=O)(=O)NCCCN3c4ccccc4CCc4ccccc43)ccc21,> 40
3,CC(=O)NCCCN1c2ccccc2Sc2ccc(Cl)cc21,> 40
4,O=S(=O)(NCCCN1c2ccccc2CCc2ccc(Cl)cc21)c1cccc2ccccc12,> 40
5,NCCCN1c2ccccc2Sc2ccc(Cl)cc21,10
6,CC(CN1c2ccccc2Sc2ccccc21)N(C)C (configuration not stated) [PROMETHAZINE],> 40
7,COc1ccc(S(=O)(=O)NCCCN2c3ccccc3Sc3ccc(Cl)cc32)cc1,> 40
8,O=S(=O)(N[C@H]1CC[C@H](N2c3ccccc3CCc3ccccc32)CC1)c1ccc(Cl)cc1,15
9,O=S(=O)(NCCNC1c2ccccc2CCc2ccccc21)c1ccc(Cl)cc1,26
10,O=S(=O)(NCCCN1c2ccccc2CCc2ccc(Cl)cc21)c1ccc(C(F)(F)F)cc1,12.6
11,O=S(=O)(N[C@@H]1CCC[C@@H](N2c3ccccc3CCc3ccccc32)C1)c1ccc(OC(F)(F)F)cc1,18
12,O=S(=O)(NCCCN1c2ccccc2Sc2ccc(Cl)cc21)c1ccc(OC(F)(F)F)cc1,> 40
13,O=S(=O)(NCCCN1c2ccccc2CCc2ccccc21)c1ccc(C(F)(F)F)cc1,14.3
14,O=S(=O)(NCC/C=C1/c2ccccc2Sc2ccc(Cl)cc21)c1ccc(Cl)cc1,> 40
15,COC(=O)NCCCCN1c2ccccc2Sc2ccc(Cl)cc21,> 40
16,CN(C)CCC=C1c2ccccc2COc2ccccc21 [DOXEPIN],> 40
17,O=S(=O)(NCCCN1c2ccccc2CCc2ccccc21)c1ccc(N2CCOCC2)cn1,> 40
18,O=S(=O)(NC1CCC2(OC1)c1ccccc1CCc1ccccc12)c1ccc(Cl)cc1 (configuration not stated),25
19,O=S(=O)(NCCC=C1c2ccccc2CCc2ccccc21)c1ccc(F)cc1,20

row,Compound,GI50 [µM]
1,O=S(=O)(N[C@H]1CC[C@@H](N2c3ccccc3CCc3ccccc32)CC1)c1ccc(Cl)cc1,10
2,O=S(=O)(NCCCN1c2ccccc2CCc2ccccc21)c1ccc(Cl)cc1,20.6
3,NCCCN1c2ccccc2CCc2ccc(Cl)cc21,10
4,O=S(=O)(NCCCN1c2ccccc2OCc2cccnc21)c1ccc(OC(F)(F)F)cc1,19.1
5,O=S(=O)(NCCC=C1c2ccccc2CCc2ccccc21)c1ccc(OC(F)(F)F)cc1,20
6,O=S(=O)(NCCCN1c2ccccc2CCc2ccccc21)c1ccc(Oc2ccccc2)nc1,> 40
7,O=S(=O)(NC1CCC2(OC1)c1ccccc1CCc1ccccc12)c1ccccc1 (configuration not stated),22
8,O=S(=O)(NCCCN1c2ccccc2CCc2ccccc21)c1ccc(-n2cccn2)cc1,> 40
9,O=S(=O)(NC1CCOC2(C1)c1ccccc1CCc1ccccc12)c1ccc(Cl)cc1 (configuration not stated),> 40
10,O=S(=O)(NCCC=C1c2ccccc2CCc2ccccc21)c1ccc(Cl)cc1,18
11,O=S(=O)(NCCCN1c2ccccc2CCc2cccnc21)c1ccc(OC(F)(F)F)cc1,22
12,CN(C)CCCN1c2ccccc2Sc2ccc(Cl)cc21 [CHLORPROMAZINE],30.3
13,O=S(=O)(NCCN1c2ccccc2Sc2ccc(Cl)cc21)c1ccc(OC(F)(F)F)cc1,25
14,Cc1ccc(S(=O)(=O)NCCN2c3ccccc3Sc3ccc(Cl)cc32)cc1,24.4
15,O=S(=O)(NCCCN1c2ccccc2CCc2ccc(Cl)cc21)c1ccc2ccccc2c1,> 40
16,Cn1ccc2c(S(=O)(=O)NCCCN3c4ccccc4CCc4ccccc43)cccc21,> 40
17,O=S(=O)(NCCCN1c2ccccc2CCc2ccc(Cl)cc21)c1cnc(Cl)c(Br)c1,> 40
18,CCN(CC)C(C)CN1c2ccccc2Sc2ccccc21 (configuration not stated) [ETHOPROPAZINE],> 40
19,O=S(=O)(NCCN1c2ccccc2CCc2ccc(Cl)cc21)c1ccc(OC(F)(F)F)cc1,22

row,Compound,GI50 [µM]
1,O=S(=O)(NC1CCCC(=C2c3ccccc3CCc3ccccc32)C1)c1ccc(OC(F)(F)F)cc1 (configuration not stated),15
2,CN(C)C(=O)NCCCN1c2ccccc2CCc2ccc(Cl)cc21,> 40
3,Cc1nn(C)c(C)c1S(=O)(=O)NCCCN1c2ccccc2CCc2ccccc21,> 40
4,N#Cc1ccc(S(=O)(=O)NCCCN2c3ccccc3Sc3ccc(Cl)cc32)cc1,> 40
5,Cc1nn(C)c(Cl)c1S(=O)(=O)NCCCN1c2ccccc2CCc2ccccc21,> 40
6,CC(CNS(=O)(=O)c1ccc(Cl)cc1)CN1c2ccccc2CCc2ccccc21 (configuration not stated),23
7,O=S(=O)(NCCN1c2ccccc2CCc2ccc(Cl)cc21)c1ccc(C(F)(F)F)cc1,16.4
8,CC(=O)Nc1ncc(S(=O)(=O)NCCCN2c3ccccc3CCc3ccccc32)s1,> 40
9,Cc1ccc(S(=O)(=O)NCCCCN2c3ccccc3Sc3ccc(Cl)cc32)cc1,> 40
10,O=S(=O)(NC1CCC2(OC1)c1ccccc1CCc1ccccc12)c1ccc(C(F)(F)F)cc1 (configuration not stated),15
11,O=S(=O)(NCCCN1c2ccccc2CCc2ccc(Cl)cc21)c1ccccc1OC(F)(F)F,25
12,O=S(=O)(NC1CCC(=C2c3ccccc3CCc3ccccc32)CC1)c1ccc(OC(F)(F)F)cc1 (configuration not stated),20
13,O=S(=O)(NCCN1c2ccccc2Sc2ccc(Cl)cc21)c1ccc(C(F)(F)F)cc1,25
14,CN(C)CCC=C1c2ccccc2CCc2ccccc21 [AMITRIPTYLINE],> 40
15,O=S(=O)(NCCCN1c2ccccc2CCc2ccccc21)c1ccc(OC(F)(F)F)cc1,22
16,O=S(=O)(NCCCN1c2ccccc2CCc2ccc(Cl)cc21)c1ccccc1,25
17,O=S(=O)(NCC/C=C1/c2ccccc2Sc2ccc(Cl)cc21)c1ccc(OC(F)(F)F)cc1,40
18,O=S(=O)(NCCCN1c2ccccc2CCc2ccc(Cl)cc21)c1ccc(Cl)c(Cl)c1,21.3
19,O=S(=O)(NCCCN1c2ccccc2Sc2ccc(Cl)cc21)c1cc(F)cc(F)c1,18
